Experiment [1] addresses Sulfonylurea receptor 2, Kir6.2 (Homo sapiens, UniProt O60706+Q14654). The experiment in a line: Ability to open human urinary bladder Kir6.2 channel containing SUR2B in Ltk cells by FLIPR assay. It counts as functional, cell-based. In a few lines: (§1)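 Ltk- cells stably transfected with the Kir6.2/SUR2B exon 17- splice variant. Membrane potential was followed with DiBAC dye in a 96-well cell-based kinetic fluorescence (FLIPR) assay. The highest concentration tested was 10 µM. Each compound's maximal fluorescence response was expressed as % of the response to the reference opener.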

Experiment [2] addresses Sulfonylurea receptor 2, Kir6.2 (Homo sapiens) (UniProt Q14654+O60706). The experiment in a line: Ability to open human urinary bladder Kir6.2 containing SUR2B in Ltk cells by FLIPR assay relative to P1075. In kind it is functional, cell-based. In a few lines: as §1

Sequence of Sulfonylurea receptor 2, Kir6.2 (Q14654 whole entry, canonical isoform): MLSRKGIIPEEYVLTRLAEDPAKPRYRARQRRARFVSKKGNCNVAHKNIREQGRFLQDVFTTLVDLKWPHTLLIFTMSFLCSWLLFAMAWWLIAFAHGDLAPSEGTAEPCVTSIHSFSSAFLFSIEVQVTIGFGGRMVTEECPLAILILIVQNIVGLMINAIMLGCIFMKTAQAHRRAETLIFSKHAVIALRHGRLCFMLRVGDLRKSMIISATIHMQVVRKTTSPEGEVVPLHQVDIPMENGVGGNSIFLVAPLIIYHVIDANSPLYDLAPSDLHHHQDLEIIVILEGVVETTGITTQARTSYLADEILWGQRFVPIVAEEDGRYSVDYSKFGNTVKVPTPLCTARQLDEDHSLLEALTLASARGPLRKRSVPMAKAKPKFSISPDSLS
Sequence of Sulfonylurea receptor 2, Kir6.2 (O60706 whole entry, canonical isoform): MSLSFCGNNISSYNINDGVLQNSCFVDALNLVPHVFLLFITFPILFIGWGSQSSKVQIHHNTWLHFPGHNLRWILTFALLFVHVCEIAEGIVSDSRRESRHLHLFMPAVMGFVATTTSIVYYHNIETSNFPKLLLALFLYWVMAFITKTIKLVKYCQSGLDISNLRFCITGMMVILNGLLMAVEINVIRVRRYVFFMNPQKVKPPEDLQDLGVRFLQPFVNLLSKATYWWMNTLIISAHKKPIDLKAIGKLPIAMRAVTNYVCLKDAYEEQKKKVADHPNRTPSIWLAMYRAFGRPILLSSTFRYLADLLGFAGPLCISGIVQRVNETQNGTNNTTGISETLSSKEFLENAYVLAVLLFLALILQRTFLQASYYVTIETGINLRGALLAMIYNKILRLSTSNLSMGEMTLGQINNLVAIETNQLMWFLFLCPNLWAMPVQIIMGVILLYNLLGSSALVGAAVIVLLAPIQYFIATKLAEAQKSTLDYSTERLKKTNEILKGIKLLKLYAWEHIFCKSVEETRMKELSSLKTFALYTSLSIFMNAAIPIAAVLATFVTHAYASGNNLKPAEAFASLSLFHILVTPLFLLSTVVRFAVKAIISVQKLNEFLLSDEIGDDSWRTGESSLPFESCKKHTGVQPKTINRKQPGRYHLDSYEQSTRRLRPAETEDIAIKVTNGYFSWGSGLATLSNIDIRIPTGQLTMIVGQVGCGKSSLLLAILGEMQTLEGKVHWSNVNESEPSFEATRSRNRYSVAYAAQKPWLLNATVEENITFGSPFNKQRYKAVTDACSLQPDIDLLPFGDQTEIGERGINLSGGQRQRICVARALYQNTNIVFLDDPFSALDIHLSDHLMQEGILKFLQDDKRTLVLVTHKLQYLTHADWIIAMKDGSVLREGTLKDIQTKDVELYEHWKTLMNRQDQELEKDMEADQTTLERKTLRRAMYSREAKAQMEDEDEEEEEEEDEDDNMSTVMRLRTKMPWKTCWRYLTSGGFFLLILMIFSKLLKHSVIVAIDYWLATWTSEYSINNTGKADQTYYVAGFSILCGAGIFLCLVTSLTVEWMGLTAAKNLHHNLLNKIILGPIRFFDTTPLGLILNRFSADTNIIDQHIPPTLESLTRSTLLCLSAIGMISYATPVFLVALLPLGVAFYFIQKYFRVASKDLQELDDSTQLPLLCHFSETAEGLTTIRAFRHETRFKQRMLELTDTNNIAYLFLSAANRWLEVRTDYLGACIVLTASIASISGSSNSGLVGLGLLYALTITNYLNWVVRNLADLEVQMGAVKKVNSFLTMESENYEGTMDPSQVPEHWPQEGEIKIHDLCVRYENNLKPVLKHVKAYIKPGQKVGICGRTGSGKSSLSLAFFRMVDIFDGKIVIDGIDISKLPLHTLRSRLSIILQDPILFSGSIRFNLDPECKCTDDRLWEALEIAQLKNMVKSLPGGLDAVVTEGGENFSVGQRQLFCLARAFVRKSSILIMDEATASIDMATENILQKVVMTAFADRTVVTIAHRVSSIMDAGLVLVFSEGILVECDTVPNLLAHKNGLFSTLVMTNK

For `CC[C@@H]1OC(O)=C2C1=NC1=C(C(=O)OCC1)[C@H]2c1ccc(F)c(Br)c1`, the EC50 in experiment [1] is 324 nM. This molecule also gave an Efficacy in experiment [2] of 71%.
In experiment [1], `CC1(C)OCC2=C(C1=O)C(c1ccc(F)c(Br)c1)C1=C(O)C(C)(C)OCC1=N2` (stereo not given) showed an EC50 of 3890 nM. Moreover, the Efficacy in experiment [2] was 61%.
For `CCC1(CC)OCC2=NC3=C(C(=O)COC3)C(c3ccc(F)c(Br)c3)C2=C1O` (stereo not given) the same measures were 13800 nM and 42%.
The molecule `CC1(C)OCC2=NC3=C(C(=O)COC3)C(c3ccc(F)c(Br)c3)C2=C1O` (stereo not given) had a concentration for a half-maximal effect (EC50) in experiment [1] of 17 nM. For the same molecule, the Efficacy in experiment [2] turned out to be 96%.
In the same order, the values of `CC1(C)OCC(=O)C2=C1N=C1COC(O)=C1C2c1ccc(F)c(Br)c1` (stereo not given) are 120 nM and 73%.
Turning to `CC1(C)OC(O)=C2C1=NC1=C(C(=O)COC1)C2c1ccc(F)c(Br)c1` (stereo not given), the EC50 in experiment [1] was 26.9 nM. The molecule also registered an Efficacy in experiment [2] of 77%.
In experiment [1], `O=C1CCCC2=C1[C@H](c1ccc(F)c(Br)c1)C1=C(CCS1(=O)=O)N2` had an EC50 of 158 nM. The molecule also displayed an Efficacy in experiment [2] of 90%.
For the molecule `CC[C@H]1OCC2=C(C1=O)[C@@H](c1ccc(F)c(Br)c1)C1=C(O)OCC1=N2` (racemic), the response in experiment [1] was half-maximal at 1020 nM (EC50). Also, in experiment [2], the Efficacy was 97%.
In turn, `CC[C@@H]1CC(O)=C2C1=NC1=C(C(=O)COC1)[C@H]2c1ccc(F)c(Br)c1` (relative stereo) gave an EC50 in experiment [1] of 1.17 nM. This molecule also came in with an Efficacy in experiment [2] of 88%.
For `C[C@@H]1C2=C(C(=O)N1C)[C@H](c1ccc(F)c(Br)c1)C1=C(O)COCC1=N2` (relative stereo) the same measures were 316 nM and 92%.
For the molecule `CC[C@H]1OCC(=O)C2=C1N=C1COC(O)=C1[C@@H]2c1ccc(F)c(Br)c1` (relative stereo), the response in experiment [1] was half-maximal at 18.2 nM (EC50). Also, the Efficacy in experiment [2] turned out to be 90%.
For `C[C@H]1C2=C(C(=O)N1C)[C@H](c1ccc(F)c(Br)c1)C1=C(COCC1=O)N2` (relative stereo) the same measures were 2.75 nM and 102%.
As for `CC[C@@H]1OCC(=O)C2=C1N=C1COC(O)=C1[C@@H]2c1ccc(F)c(Br)c1` (relative stereo), the response in experiment [1] was half-maximal at 933 nM (EC50). In experiment [2], this molecule yielded an Efficacy of 74%.
In the same order, the values of `CC[C@@H]1OC(O)=C2C1=NC1=C(C(=O)C(C)(C)OC1)[C@H]2c1ccc(F)c(Br)c1` (relative stereo) are 14.5 nM and 105%.
In the same order, the values of `C[C@H]1OC(=O)C2=C1NC1=C([C@H]2c2ccc(F)c(Br)c2)S(=O)(=O)CC1` (relative stereo) are 407 nM and 86%.
With `C[C@H]1OC(=O)C2=C1NC1=C([C@H]2c2ccc(F)c(Br)c2)S(=O)(=O)CCC1` (relative stereo), in experiment [1], the midpoint of the response, the EC50, lay at 224 nM. In experiment [2], this molecule returned an Efficacy of 99%.
In the same order, the values of `C[C@@H]1OC(=O)C2=C1NC1=C([C@H]2c2ccc(F)c(Br)c2)S(=O)(=O)CCC1` (relative stereo) are 56.2 nM and 102%.
For `C[C@@H]1OCC(=O)C2=C1N=C1COC(O)=C1[C@@H]2c1ccc(F)c(Br)c1` (relative stereo) the same measures were 102 nM and 73%.
`CCCC[C@@H]1OC(O)=C2C1=NC1=C(C(=O)COC1)[C@H]2c1ccc(F)c(Br)c1` (relative stereo) had a half-maximal effective concentration (EC50) in experiment [1] of 29.5 nM. The molecule further returned an Efficacy in experiment [2] of 67%.
For `COC[C@@H]1OC(O)=C2C1=NC1=C(C(=O)COC1)[C@H]2c1ccc(F)c(Br)c1` (relative stereo) the same measures were 9.77 nM and 100%.
In the case of `CC[C@@H]1OC(O)=C2C1=NC1=C(C(=O)COC1(C)C)[C@H]2c1ccc(F)c(Br)c1` (relative stereo), the EC50 in experiment [1] was 1740 nM. The same molecule showed an Efficacy in experiment [2] of 59%.
For `C[C@H]1OCC(=O)C2=C1N=C1COC(O)=C1[C@@H]2c1ccc(F)c(Br)c1` (relative stereo) the same measures were 1.82 nM and 96%.
On to `CC[C@@H]1OC(O)=C2C1=NC1=C(C(=O)COC1)[C@H]2c1ccc(F)c(Br)c1` (stereo in doubt; 20a), for which the Efficacy in experiment [2] is 101%.
The same measure, in the same setting: in the case of `CC[C@@H]1OC(O)=C2C1=NC1=C(C(=O)COC1)[C@H]2c1ccc(F)c(Br)c1` (stereo in doubt; 20b) it was 85%.
Molecule `CCC[C@@H]1OC(O)=C2C1=NC1=C(C(=O)COC1)[C@H]2c1ccc(F)c(Br)c1` (stereo in doubt; 22a) showed an Efficacy in experiment [2] of 82%.
For `CCC[C@@H]1OC(O)=C2C1=NC1=C(C(=O)COC1)[C@H]2c1ccc(F)c(Br)c1` (stereo in doubt; 22b), the Efficacy in experiment [2] stood at 66%.
In turn, `CCC[C@H]1OC(O)=C2C1=NC1=C(C(=O)COC1)[C@H]2c1ccc(F)c(Br)c1` (stereo in doubt; 23a) yielded an Efficacy in experiment [2] of 75%.
On the same count and under the same terms, in the case of `COC[C@H]1OC(O)=C2C1=NC1=C(C(=O)COC1)[C@H]2c1ccc(F)c(Br)c1` (stereo in doubt; 25a) it was 95%; in that of `COC[C@H]1OC(O)=C2C1=NC1=C(C(=O)COC1)[C@H]2c1ccc(F)c(Br)c1` (stereo in doubt; 25b), 104%; in that of `CCCC[C@H]1OC(O)=C2C1=NC1=C(C(=O)COC1)[C@H]2c1ccc(F)c(Br)c1` (stereo in doubt; 29a), 62%.
Still for that read-out and setting: the same measure for `CC(C)C[C@H]1OC(O)=C2C1=NC1=C(C(=O)COC1)[C@H]2c1ccc(F)c(Br)c1` (stereo in doubt; 31a): 66%.
Same read-out and setting: in the case of `CC[C@H]1OC(O)=C2C1=NC1=C(C(=O)C(C)(C)OC1)[C@H]2c1ccc(F)c(Br)c1` (stereo in doubt; 36a) it was 89%; in that of `CC[C@H]1OC(O)=C2C1=NC1=C(C(=O)COC1(C)C)[C@H]2c1ccc(F)c(Br)c1` (stereo in doubt; 38a), 77%; in that of `CCC[C@H]1OC(O)=C2C1=NC1=C(C(=O)COC1)[C@H]2c1ccc(F)c(Cl)c1` (stereo in doubt; 39a), 74%.
In experiment [2], `CCC[C@H]1OC(O)=C2C1=NC1=C(C(=O)COC1)[C@H]2c1ccc(F)c(I)c1` (stereo in doubt; 41a) gave an Efficacy of 81%.
Still for that read-out and setting: the same measure for `CCC[C@H]1OC(O)=C2C1=NC1=C(C(=O)COC1)[C@H]2c1ccc(Cl)c(Cl)c1` (stereo in doubt; 42a): 87%; for `CCC[C@H]1OC(O)=C2C1=NC1=C(C(=O)COC1)[C@H]2c1ccc(Cl)c(Cl)c1` (stereo in doubt; 42b): 62%; for `CCC[C@H]1OC(O)=C2C1=NC1=C(C(=O)COC1)[C@H]2c1ccc(Cl)c(Br)c1` (stereo in doubt; 43a): 90%.
`CCC[C@H]1OC(O)=C2C1=NC1=C(C(=O)COC1)[C@H]2c1ccc(Cl)c(Br)c1` (stereo in doubt; 43b) came in with an Efficacy in experiment [2] of 99%.
Still for that read-out and setting: the same measure for `CCC[C@H]1OC(O)=C2C1=NC1=C(C(=O)COC1)[C@H]2c1ccc(Br)c(Cl)c1` (stereo in doubt; 44a): 121%; for `CCC[C@H]1OC(O)=C2C1=NC1=C(C(=O)COC1)[C@H]2c1ccc(Br)c(Cl)c1` (stereo in doubt; 44b): 92%; for `CCC[C@H]1OC(O)=C2C1=NC1=C(C(=O)COC1)[C@H]2c1ccc(Br)c(Br)c1` (stereo in doubt; 45a): 104%.
Take `CCC[C@H]1OC(O)=C2C1=NC1=C(C(=O)COC1)[C@H]2c1ccc(Br)c(Br)c1` (stereo in doubt; 45b): in experiment [2], the Efficacy was 108%.
The same measure, in the same setting: in the case of `CCC[C@H]1OC(O)=C2C1=NC1=C(C(=O)COC1)[C@H]2c1ccc(C)c(Br)c1` (stereo in doubt; 46a) it was 81%; in that of `CCC[C@H]1OC(O)=C2C1=NC1=C(C(=O)COC1)[C@H]2c1ccc(C)c(Br)c1` (stereo in doubt; 46b), 87%.
For `CC[C@@H]1OCC(O)=C2C1=NC1=C(C(=O)COC1)[C@H]2c1ccc(F)c(Br)c1` (stereo in doubt; 70a), in experiment [2], the Efficacy was determined as 87%.
The same measure, in the same setting: the same measure for `CC[C@@H]1OCC(O)=C2C1=NC1=C(C(=O)COC1)[C@H]2c1ccc(F)c(Br)c1` (stereo in doubt; 70b): 94%.
On to `CC[C@H]1OCC(O)=C2C1=NC1=C(C(=O)COC1)[C@H]2c1ccc(F)c(Cl)c1` (stereo in doubt; 72a), for which, in experiment [2], the Efficacy was 66%.
The molecule `CC[C@H]1OCC(O)=C2C1=NC1=C(C(=O)COC1)[C@H]2c1ccc(F)c(I)c1` (stereo in doubt; 73a) gave an Efficacy in experiment [2] of 69%.
The same measure, in the same setting: the same measure for `CC[C@H]1OCC(O)=C2C1=NC1=C(C(=O)COC1)[C@H]2c1ccc(F)c(I)c1` (stereo in doubt; 73b): 53%.
`CC[C@H]1OCC(O)=C2C1=NC1=C(C(=O)COC1)[C@H]2c1ccc(Cl)c(Cl)c1` (stereo in doubt; 74a): the Efficacy in experiment [2] was found to be 118%.
With `CC[C@H]1OCC(O)=C2C1=NC1=C(C(=O)COC1)[C@H]2c1ccc(Cl)c(Br)c1` (stereo in doubt; 75a), the Efficacy in experiment [2] amounted to 89%.
The molecule `CC[C@H]1OCC(O)=C2C1=NC1=C(C(=O)COC1)[C@H]2c1ccc(Cl)c(Br)c1` (stereo in doubt; 75b) displayed an Efficacy in experiment [2] of 54%.
Same read-out and setting: the same measure for `CC[C@H]1OCC(O)=C2C1=NC1=C(C(=O)COC1)[C@H]2c1ccc(Br)c(Cl)c1` (stereo in doubt; 76a): 76%; for `CC[C@H]1OCC(O)=C2C1=NC1=C(C(=O)COC1)[C@H]2c1ccc(Br)c(Br)c1` (stereo in doubt; 77a): 120%; for `CC[C@H]1OCC(O)=C2C1=NC1=C(C(=O)COC1)[C@H]2c1ccc(Br)c(Br)c1` (stereo in doubt; 77b): 104%.
Take `CC[C@H]1OCC(O)=C2C1=NC1=C(C(=O)COC1)[C@H]2c1ccc(C)c(Br)c1` (stereo in doubt; 78a): in experiment [2], the Efficacy was 94%.
For the molecule `CC[C@H]1OCC(O)=C2C1=NC1=C(C(=O)COC1)[C@H]2c1ccc(C)c(Br)c1` (stereo in doubt; 78b), the Efficacy in experiment [2] turned out to be 56%.

For the origin of these results see ChEMBL document CHEMBL1137338, “Effects of substitution on 9-(3-bromo-4-fluorophenyl)-5,9-dihydro-3H,4H-2,6-dioxa-4- azacyclopenta[b]naphthalene-1,8-dione, a dihydropyridine ATP-sensitive potassium channel opener” (J Med Chem, 2006).
